Measurements: ChEMBL document CHEMBL5303300, “EUbOPEN Chemogenomics Library - Multiplex” (2023)
Where “and” joins values, the source holds several entries; their conditions need not be identical. Identical values can stand only once.

What was measured:
Assay type in all cases: toxicity, cell-based
Fibroblast = assay: Multiplex assay against human fibroblast; conditions: number of replicates 2
How it was run: (§1)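 Live cells were stained at seeding with Hoechst33342, BioTracker Green Microtubule Cytoskeleton Dye, MitoTracker Red and Annexin V Alexa Fluor 680. Following compound addition, they were imaged on a CQ1 microscope at 37°C and 5% CO2 and gated by CellPathfinder machine learning into Hoechst high-intensity objects or normal cells, with normal cells split into healthy, pyknosed or fragmented nuclei and pyknosed cells into mitotic or apoptotic. Tubulin, mitochondrial-mass and membrane-permeability phenotypes are per cents of healthy-nucleus cells.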

HEK-293T = assay: Multiplex assay against HEK293T; conditions: human, number of replicates 2; how it was run: as §1
U2OS = assay: Multiplex assay against U2OS; conditions: human, number of replicates 2; how it was run: as §1
[1] = 12 h, 1 µM, compound concentration 1 uM
[2] = 12 h, 10 µM, compound concentration 10 uM
[3] = 24 h, 1 µM, compound concentration 1 uM
[4] = 24 h, 10 µM, compound concentration 10 uM
[5] = 48 h, 1 µM, compound concentration 1 uM
[6] = 48 h, 10 µM, compound concentration 10 uM

CN1CCN(C(=O)Cc2ccc(N/C(=C3\C(=O)Nc4cc(Cl)ccc43)c3ccccc3)cc2)CC1
Population Apoptotic (%) (Fibroblast; [1]): 43% and 30%
Population Fragmented Nuclei (%) (Fibroblast; [1]): 9% and 8%
Population Healthy Nuclei (%) (Fibroblast; [1]): 69%
Population Hoechst High Intensity Objects (%) (Fibroblast; [1]): 0%
Population Membrane Permeable-Phenotype (%) (Fibroblast; [1]): 5% and 7%
Population Mitochondria Different-Phenotype (%) (Fibroblast; [1]): 0% and 1%
Population Mitotic Cells (%) (Fibroblast; [1]): 56% and 69%
Population Normal (%) (Fibroblast; [1]): 100%
Population Pyknosed Nuclei (%) (Fibroblast; [1]): 20% and 21%
Population Tubulin-Different-Phenotype (%) (Fibroblast; [1]): 8% and 15%
Total Cell Count (Fibroblast; [1]): 178 and 179
Population Apoptotic (%) (Fibroblast; [2]): 51% and 36%
Population Fragmented Nuclei (%) (Fibroblast; [2]): 12% and 11%
Population Healthy Nuclei (%) (Fibroblast; [2]): 74% and 67%
Population Hoechst High Intensity Objects (%) (Fibroblast; [2]): 0%
Population Membrane Permeable-Phenotype (%) (Fibroblast; [2]): 7% and 5%
Population Mitochondria Different-Phenotype (%) (Fibroblast; [2]): 2%
Population Mitotic Cells (%) (Fibroblast; [2]): 48% and 63%
Population Normal (%) (Fibroblast; [2]): 100%
Population Pyknosed Nuclei (%) (Fibroblast; [2]): 12% and 21%
Population Tubulin-Different-Phenotype (%) (Fibroblast; [2]): 34% and 26%
Total Cell Count (Fibroblast; [2]): 240 and 203
Population Apoptotic (%) (Fibroblast; [3]): 43% and 52%
Population Fragmented Nuclei (%) (Fibroblast; [3]): 7% and 12%
Population Healthy Nuclei (%) (Fibroblast; [3]): 72% and 68%
Population Hoechst High Intensity Objects (%) (Fibroblast; [3]): 0%
Population Membrane Permeable-Phenotype (%) (Fibroblast; [3]): 5%
Population Mitochondria Different-Phenotype (%) (Fibroblast; [3]): 0% and 2%
Population Mitotic Cells (%) (Fibroblast; [3]): 56% and 47%
Population Normal (%) (Fibroblast; [3]): 100%
Population Pyknosed Nuclei (%) (Fibroblast; [3]): 20% and 19%
Population Tubulin-Different-Phenotype (%) (Fibroblast; [3]): 12% and 10%
Total Cell Count (Fibroblast; [3]): 193 and 174
Population Apoptotic (%) (Fibroblast; [4]): 51% and 56%
Population Fragmented Nuclei (%) (Fibroblast; [4]): 12% and 17%
Population Healthy Nuclei (%) (Fibroblast; [4]): 74% and 67%
Population Hoechst High Intensity Objects (%) (Fibroblast; [4]): 0%
Population Membrane Permeable-Phenotype (%) (Fibroblast; [4]): 2%
Population Mitochondria Different-Phenotype (%) (Fibroblast; [4]): 5% and 8%
Population Mitotic Cells (%) (Fibroblast; [4]): 48% and 43%
Population Normal (%) (Fibroblast; [4]): 100% and 99%
Population Pyknosed Nuclei (%) (Fibroblast; [4]): 12% and 14%
Population Tubulin-Different-Phenotype (%) (Fibroblast; [4]): 35% and 28%
Total Cell Count (Fibroblast; [4]): 232 and 216
Population Apoptotic (%) (Fibroblast; [5]): 64% and 72%
Population Fragmented Nuclei (%) (Fibroblast; [5]): 12% and 16%
Population Healthy Nuclei (%) (Fibroblast; [5]): 75% and 68%
Population Hoechst High Intensity Objects (%) (Fibroblast; [5]): 0%
Population Membrane Permeable-Phenotype (%) (Fibroblast; [5]): 5% and 3%
Population Mitochondria Different-Phenotype (%) (Fibroblast; [5]): 0%
Population Mitotic Cells (%) (Fibroblast; [5]): 36% and 27%
Population Normal (%) (Fibroblast; [5]): 100%
Population Pyknosed Nuclei (%) (Fibroblast; [5]): 12% and 15%
Population Tubulin-Different-Phenotype (%) (Fibroblast; [5]): 9% and 5%
Total Cell Count (Fibroblast; [5]): 200 and 186
Population Apoptotic (%) (Fibroblast; [6]): 65% and 75%
Population Fragmented Nuclei (%) (Fibroblast; [6]): 11% and 17%
Population Healthy Nuclei (%) (Fibroblast; [6]): 76% and 65%
Population Hoechst High Intensity Objects (%) (Fibroblast; [6]): 0%
Population Membrane Permeable-Phenotype (%) (Fibroblast; [6]): 3% and 1%
Population Mitochondria Different-Phenotype (%) (Fibroblast; [6]): 4% and 5%
Population Mitotic Cells (%) (Fibroblast; [6]): 34% and 25%
Population Normal (%) (Fibroblast; [6]): 100%
Population Pyknosed Nuclei (%) (Fibroblast; [6]): 12% and 16%
Population Tubulin-Different-Phenotype (%) (Fibroblast; [6]): 37% and 25%
Total Cell Count (Fibroblast; [6]): 213 and 212
Population Apoptotic (%) (HEK-293T; [1]): 28% and 39%
Population Fragmented Nuclei (%) (HEK-293T; [1]): 2% and 3%
Population Healthy Nuclei (%) (HEK-293T; [1]): 86% and 84%
Population Hoechst High Intensity Objects (%) (HEK-293T; [1]): 5%
Population Membrane Permeable-Phenotype (%) (HEK-293T; [1]): 2% and 4%
Population Mitochondria Different-Phenotype (%) (HEK-293T; [1]): 10% and 16%
Population Mitotic Cells (%) (HEK-293T; [1]): 71% and 60%
Population Normal (%) (HEK-293T; [1]): 94%
Population Pyknosed Nuclei (%) (HEK-293T; [1]): 11% and 12%
Population Tubulin-Different-Phenotype (%) (HEK-293T; [1]): 45% and 47%
Total Cell Count (HEK-293T; [1]): 870 and 527
Population Apoptotic (%) (HEK-293T; [2]): 40% and 34%
Population Fragmented Nuclei (%) (HEK-293T; [2]): 1%
Population Healthy Nuclei (%) (HEK-293T; [2]): 86% and 81%
Population Hoechst High Intensity Objects (%) (HEK-293T; [2]): 3% and 5%
Population Membrane Permeable-Phenotype (%) (HEK-293T; [2]): 4% and 6%
Population Mitochondria Different-Phenotype (%) (HEK-293T; [2]): 22% and 18%
Population Mitotic Cells (%) (HEK-293T; [2]): 60% and 65%
Population Normal (%) (HEK-293T; [2]): 96% and 94%
Population Pyknosed Nuclei (%) (HEK-293T; [2]): 11% and 16%
Population Tubulin-Different-Phenotype (%) (HEK-293T; [2]): 67% and 69%
Total Cell Count (HEK-293T; [2]): 702 and 579
Population Apoptotic (%) (HEK-293T; [3]): 29% and 31%
Population Fragmented Nuclei (%) (HEK-293T; [3]): 4%
Population Healthy Nuclei (%) (HEK-293T; [3]): 87%
Population Hoechst High Intensity Objects (%) (HEK-293T; [3]): 9% and 5%
Population Membrane Permeable-Phenotype (%) (HEK-293T; [3]): 3%
Population Mitochondria Different-Phenotype (%) (HEK-293T; [3]): 6% and 10%
Population Mitotic Cells (%) (HEK-293T; [3]): 70% and 68%
Population Normal (%) (HEK-293T; [3]): 90% and 94%
Population Pyknosed Nuclei (%) (HEK-293T; [3]): 7% and 8%
Population Tubulin-Different-Phenotype (%) (HEK-293T; [3]): 28% and 32%
Total Cell Count (HEK-293T; [3]): 1172 and 750
Population Apoptotic (%) (HEK-293T; [4]): 29% and 34%
Population Fragmented Nuclei (%) (HEK-293T; [4]): 3% and 4%
Population Healthy Nuclei (%) (HEK-293T; [4]): 88% and 86%
Population Hoechst High Intensity Objects (%) (HEK-293T; [4]): 4% and 5%
Population Membrane Permeable-Phenotype (%) (HEK-293T; [4]): 3% and 4%
Population Mitochondria Different-Phenotype (%) (HEK-293T; [4]): 12% and 9%
Population Mitotic Cells (%) (HEK-293T; [4]): 70% and 65%
Population Normal (%) (HEK-293T; [4]): 95% and 94%
Population Pyknosed Nuclei (%) (HEK-293T; [4]): 8% and 9%
Population Tubulin-Different-Phenotype (%) (HEK-293T; [4]): 48%
Total Cell Count (HEK-293T; [4]): 992 and 819
Population Apoptotic (%) (HEK-293T; [5]): 17%
Population Fragmented Nuclei (%) (HEK-293T; [5]): 13% and 7%
Population Healthy Nuclei (%) (HEK-293T; [5]): 83% and 87%
Population Hoechst High Intensity Objects (%) (HEK-293T; [5]): 9% and 8%
Population Membrane Permeable-Phenotype (%) (HEK-293T; [5]): 3%
Population Mitochondria Different-Phenotype (%) (HEK-293T; [5]): 0% and 1%
Population Mitotic Cells (%) (HEK-293T; [5]): 82%
Population Normal (%) (HEK-293T; [5]): 90% and 91%
Population Pyknosed Nuclei (%) (HEK-293T; [5]): 2% and 4%
Population Tubulin-Different-Phenotype (%) (HEK-293T; [5]): 12% and 15%
Total Cell Count (HEK-293T; [5]): 2950 and 1758
Population Apoptotic (%) (HEK-293T; [6]): 17% and 42%
Population Fragmented Nuclei (%) (HEK-293T; [6]): 10% and 8%
Population Healthy Nuclei (%) (HEK-293T; [6]): 85% and 87%
Population Hoechst High Intensity Objects (%) (HEK-293T; [6]): 8% and 9%
Population Membrane Permeable-Phenotype (%) (HEK-293T; [6]): 4%
Population Mitochondria Different-Phenotype (%) (HEK-293T; [6]): 3%
Population Mitotic Cells (%) (HEK-293T; [6]): 82% and 58%
Population Normal (%) (HEK-293T; [6]): 91% and 90%
Population Pyknosed Nuclei (%) (HEK-293T; [6]): 3% and 4%
Population Tubulin-Different-Phenotype (%) (HEK-293T; [6]): 31% and 34%
Total Cell Count (HEK-293T; [6]): 1910 and 1370
Population Apoptotic (%) (U2OS; [1]): 100% and 55%
Population Healthy Nuclei (%) (U2OS; [1]): 57% and 86%
Population Hoechst High Intensity Objects (%) (U2OS; [1]): 0%
Population Membrane Permeable-Phenotype (%) (U2OS; [1]): 8% and 3%
Population Mitochondria Different-Phenotype (%) (U2OS; [1]): 8% and 0%
Population Normal (%) (U2OS; [1]): 100%
Population Pyknosed Nuclei (%) (U2OS; [1]): 7% and 10%
Population Tubulin-Different-Phenotype (%) (U2OS; [1]): 66% and 71%
Population Fragmented Nuclei (%) (U2OS; [2]): 3% and 12%
Population Healthy Nuclei (%) (U2OS; [2]): 81% and 77%
Population Hoechst High Intensity Objects (%) (U2OS; [2]): 0%
Population Mitochondria Different-Phenotype (%) (U2OS; [2]): 0%
Population Mitotic Cells (%) (U2OS; [2]): 43% and 100%
Population Normal (%) (U2OS; [2]): 100%
Population Pyknosed Nuclei (%) (U2OS; [2]): 14% and 9%
Population Tubulin-Different-Phenotype (%) (U2OS; [2]): 55% and 33%
Population Apoptotic (%) (U2OS; [3]): 66% and 69%
Population Healthy Nuclei (%) (U2OS; [3]): 64% and 88%
Population Hoechst High Intensity Objects (%) (U2OS; [3]): 0%
Population Mitochondria Different-Phenotype (%) (U2OS; [3]): 12% and 0%
Population Mitotic Cells (%) (U2OS; [3]): 33% and 30%
Population Normal (%) (U2OS; [3]): 100% and 99%
Population Pyknosed Nuclei (%) (U2OS; [3]): 16% and 9%
Population Tubulin-Different-Phenotype (%) (U2OS; [3]): 79% and 73%
Population Apoptotic (%) (U2OS; [4]): 33% and 62%
Population Fragmented Nuclei (%) (U2OS; [4]): 0% and 4%
Population Healthy Nuclei (%) (U2OS; [4]): 90% and 82%
Population Hoechst High Intensity Objects (%) (U2OS; [4]): 0%
Population Membrane Permeable-Phenotype (%) (U2OS; [4]): 10% and 2%
Population Mitochondria Different-Phenotype (%) (U2OS; [4]): 10% and 3%
Population Mitotic Cells (%) (U2OS; [4]): 66% and 37%
Population Normal (%) (U2OS; [4]): 100% and 99%
Population Pyknosed Nuclei (%) (U2OS; [4]): 9% and 12%
Population Tubulin-Different-Phenotype (%) (U2OS; [4]): 58% and 59%
Population Apoptotic (%) (U2OS; [5]): 75% and 58%
Population Healthy Nuclei (%) (U2OS; [5]): 75% and 89%
Population Hoechst High Intensity Objects (%) (U2OS; [5]): 0%
Population Membrane Permeable-Phenotype (%) (U2OS; [5]): 6% and 0%
Population Mitochondria Different-Phenotype (%) (U2OS; [5]): 3% and 0%
Population Mitotic Cells (%) (U2OS; [5]): 25% and 41%
Population Normal (%) (U2OS; [5]): 100% and 99%
Population Pyknosed Nuclei (%) (U2OS; [5]): 9% and 7%
Population Tubulin-Different-Phenotype (%) (U2OS; [5]): 83% and 85%
Population Apoptotic (%) (U2OS; [6]): 83% and 75%
Population Fragmented Nuclei (%) (U2OS; [6]): 5% and 3%
Population Healthy Nuclei (%) (U2OS; [6]): 84% and 87%
Population Hoechst High Intensity Objects (%) (U2OS; [6]): 0%
Population Membrane Permeable-Phenotype (%) (U2OS; [6]): 2%
Population Mitochondria Different-Phenotype (%) (U2OS; [6]): 8% and 1%
Population Mitotic Cells (%) (U2OS; [6]): 16% and 24%
Population Normal (%) (U2OS; [6]): 100%
Population Pyknosed Nuclei (%) (U2OS; [6]): 10% and 8%
Population Tubulin-Different-Phenotype (%) (U2OS; [6]): 69% and 66%
